Test results: ChEMBL document CHEMBL1146567, “Isolation and structure of ruprechstyril from Ruprechtia tangarana” (2003)
In brackets after ≈: the same amount, converted by molar mass. Activity calls are given as the source filed them. The rule behind the calls is not given here.

Legend:
Cryptococcus neoformans = assay: Antimicrobial activity against Cryptococcus neoformans up to 64 ug/mL by broth microdilution susceptibility assay; type: functional, organism-based
Summary of the method: (§1)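 Broth microdilution susceptibility testing. Growth inhibition read-out is reported as the minimum inhibitory concentration, in μg/mL.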

Streptococcus pneumoniae = assay: Antimicrobial activity against Streptococcus pneumoniae up to 64 ug/mL by broth microdilution susceptibility assay; type: functional, organism-based; summary of the method: as §1
Neisseria gonorrhoeae = assay: Antimicrobial activity against Neisseria gonorrhoeae up to 64 ug/mL by broth microdilution susceptibility assay; type: functional, organism-based; summary of the method: as §1
Candida albicans = assay: Antimicrobial activity against Candida albicans up to 64 ug/mL by broth microdilution susceptibility assay; type: functional, organism-based; summary of the method: as §1
Enterococcus faecalis [1] = assay: Antimicrobial activity against Enterococcus faecalis up to 64 ug/mL by broth microdilution susceptibility assay; type: functional, organism-based; summary of the method: as §1
[2] = test system: Stenotrophomonas maltophilia; assay: Antimicrobial activity against Stenotrophomonas maltophilia up to 64 ug/mL by broth microdilution susceptibility assay; type: functional, organism-based; summary of the method: as §1
P388 = assay: Cytotoxicity against mouse P388 cells; type: functional
Escherichia coli = assay: Antimicrobial activity against Escherichia coli up to 64 ug/mL by broth microdilution susceptibility assay; type: functional, organism-based; summary of the method: as §1
Staphylococcus aureus = assay: Antimicrobial activity against Staphylococcus aureus up to 64 ug/mL by broth microdilution susceptibility assay; type: functional, organism-based; summary of the method: as §1
Enterobacter cloacae = assay: Antimicrobial activity against Enterobacter cloacae up to 64 ug/mL by broth microdilution susceptibility assay; type: functional, organism-based; summary of the method: as §1
Micrococcus luteus [3] = assay: Antimicrobial activity against Micrococcus luteus up to 64 ug/mL by broth microdilution susceptibility assay; type: functional, organism-based; summary of the method: as §1
Enterococcus faecalis [4] = assay: Antimicrobial activity against Enterococcus faecalis by broth microdilution susceptibility assay; type: functional
Summary of the method: (§2)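 Broth microdilution susceptibility testing; the value recorded is the minimum inhibitory concentration of growth, given in μg/mL, and sometimes reported as a range.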

Micrococcus luteus [5] = assay: Antimicrobial activity against Micrococcus luteus by broth microdilution susceptibility assay; type: functional; summary of the method: as §2

SMILES | Activity (Cryptococcus neoformans) | Activity (Streptococcus pneumoniae) | Activity (Neisseria gonorrhoeae) | Activity (Candida albicans) | Activity (Enterococcus faecalis [1]) | Activity [2] | Activity (P388) | Activity (Escherichia coli) | Activity (Staphylococcus aureus) | Activity (Enterobacter cloacae) | Activity (Micrococcus luteus [3]) | MIC (Enterococcus faecalis [4]) | EC50 (P388; read-out: ED50 (the source's name)) | MIC (Micrococcus luteus [5])
COc1cc(C)c(C(=O)Oc2cc(C)c(C(=O)O)c(OC)c2)c(O)c1 | inactive | inactive | inactive | inactive | inactive | inactive | inactive | inactive | inactive | inactive | inactive |  |  | 
COC(=O)[C@]12Oc3ccc(-c4ccc5c(c4O)C(=O)C4=C(O)C[C@@H](C)[C@H](O)[C@@]4(C(=O)OC)O5)c(O)c3C(=O)C1=C(O)C[C@@H](C)[C@@H]2O [SECALONIC ACID A] |  |  |  |  |  |  |  |  |  |  |  | 32 µg/mL (≈ 50.1 µM) | 3.5 µg/mL (≈ 5.48 µM) | 4 µg/mL (≈ 6.26 µM)
CC[C@H](/C=C/[C@@H](C)[C@H]1CC[C@H]2[C@@H]3CC=C4C[C@@H](O)CC[C@]4(C)[C@H]3CC[C@]12C)C(C)C |  |  |  |  |  |  | inactive |  |  |  |  |  |  | 
CCCCCc1cc2cc(OC)cc(O)c2c(=O)[nH]1 | inactive | inactive | inactive | inactive | inactive | inactive | inactive | inactive | inactive | inactive | inactive |  |  | 
COC(=O)c1cc(O)cc(OC)c1Oc1cc(C)cc(O)c1C(=O)OC | inactive | inactive | inactive | inactive | inactive | inactive | inactive | inactive | inactive | inactive | inactive |  |  | 
COc1c(OC)c2oc(=O)c3cc(O)c(OC)c4oc(=O)c(c1O)c2c43 | inactive | inactive | inactive | inactive | inactive | inactive | inactive | inactive | inactive | inactive | inactive |  |  | 
COc1cc(C)c2c(=O)c3c(O)cc(OC)cc3oc2c1 | inactive | inactive | inactive | inactive | inactive | inactive | inactive | inactive | inactive | inactive | inactive |  |  | 
